Results on 13 molecules are retold here after ChEMBL document CHEMBL4038341, “Optimization of Allosteric With-No-Lysine (WNK) Kinase Inhibitors and Efficacy in Rodent Hypertension Models” (J Med Chem, 2017).

Data set [1] can be described thus: AUC in Sprague-Dawley rat at 1.5 mg/kg, po measured up to 7 hrs post dose by HPLC analysis. The following applies: in vivo. It is filed as ADME, organism-based. Set-up: time < 7 hr, dose 1.5 mg/kg, route oral.
Data set [2] can be described thus: Plasma concentration in human WNK1 transgenic FVB mouse at 30 mg/kg, po via gavage up to 7 hrs. It is filed as ADME, organism-based. Summed up: (§1)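 A separate cohort of human WNK1-overexpressing FVB mice was dosed 30 mg kg−1 p.o. Venous blood samples were taken over time to 7 h for plasma drug concentration. n = 3.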
Data set [3] is described as follows: Half life in rat liver microsomes. It is filed as ADME, microsome.
Data set [4] addresses T1, Serine/threonine-protein kinase WNK1 (Homo sapiens, UniProt Q9H4A3). Briefly: Allosteric inhibition of WNK1 (unknown origin) expressed in HEK293 cells co-expressing flag-OSR1 assessed as reduction in sorbitol-stimulated OSR1 phosphorylation preincubated with compound for 2.5 hrs followed co-administration with sorbitol measured after 1 hr by AlphaLISA assay. In kind it is cell-based.

The nature of data set [5]: Plasma concentration in human WNK1 transgenic FVB mouse at 30 mg/kg, po via gavage at 7 hrs post dose. It is filed as ADME, organism-based. Summed up: as §1
The nature of data set [6]: Equilibrium solubility of compound at pH 6.8. The following applies: buffer. It is filed as physicochemical.
Data set [7] is described as follows: Oral bioavailability in Sprague-Dawley rat at 1.5 mg/kg measured up to 7 hrs post dose by HPLC analysis. In kind it is ADME, organism-based. The following applies: in vivo.
Data set [8] in a line: Cmax in Sprague-Dawley rat at 1.5 mg/kg, po measured up to 7 hrs post dose by HPLC analysis. In kind it is ADME, organism-based. The following applies: in vivo. Further details: dose 1.5 mg/kg, route oral.
For data set [9], the target named is T1, Serine/threonine-protein kinase WNK1. Description: Allosteric inhibition of recombinant human N-terminal GST-tagged WNK1 catalytic domain (1 to 491 residues) expressed in baculovirus expression system using fluorescein-labeled OSR1 peptide as substrate after 3 hrs by mobility shift assay.
Data set [10] in a line: Clearance in Sprague-Dawley rat at 0.5 mg/kg, iv measured up to 7 hrs post dose by HPLC analysis. It is filed as ADME, organism-based. The following applies: in vivo.
The nature of data set [11]: Ratio of Cp in human WNK1 expressing transgenic FVB mouse at 30 mg/kg, po to IC50 for WNK1 (unknown origin) expressed in HEK293 cells. Summed up:
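Separate PK cohort of FVB mice overexpressing human WNK1, given a single oral dose of 30 mg kg−1 (n = 3); venous blood sampled over time for plasma concentration. Plasma level compared against the cellular IC50 from AlphaLISA readout of WNK-mediated phosphorylation of exogenous OSR1 in HEK293 cells.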

Data set [12] deals with T1, Serine/threonine-protein kinase WNK1. Description: Allosteric inhibition of recombinant human N-terminal GST-tagged WNK1 catalytic domain (1 to 491 residues) expressed in baculovirus expression system using fluorescein-labeled OSR1 peptide as substrate after 3 hrs by HTRF assay.
Data set [13] deals with Mus musculus. Briefly: Anti-hypertensive activity in human WNK1 transgenic FVB mouse assessed as reduction in systolic blood pressure at 30 mg/kg, po via gavage measured every 10 minutes for 15 seconds. It is filed as functional, organism-based. Summed up:
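Conscious FVB mice transgenic for human WNK1, fitted with implanted radiotelemetry devices, received single oral doses. Systolic blood pressure was expressed as peak and time-weighted average change against the 24 h pre-dose baseline. Heart rate was also monitored. n = 4 per group, mean ± SEM, two-way ANOVA with Bonferroni post-test versus vehicle. Plasma exposure was measured in a separate cohort (n = 3).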

Data set [14] has as its system Rattus norvegicus. Description: Anti-hypertensive activity in […] rat assessed as induction of diuresis at 10 mg/kg, po administered as single dose on day 2,3 and 4 measured for 7 hrs post dose. It is filed as functional, organism-based. Summed up: (§2)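 Spontaneously hypertensive rats got single ascending oral doses on successive days (vehicle, then 10, 30, then 100 mg kg−1). Urine was collected in metabolic cages over 7 h for volume and sodium and potassium excretion. n = 4 per group, mean ± SEM, one-way ANOVA with Bonferroni post-test versus vehicle.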

In data set [15] the test system is Rattus norvegicus. Briefly: Anti-hypertensive activity in […] rat assessed as induction of natriuresis at 10 mg/kg, po administered as single dose on day 2,3 and 4 measured for 7 hrs post dose. It is filed as functional, organism-based. Summed up: as §2
The test system of data set [16] is Rattus norvegicus. Description: Anti-hypertensive activity in […] rat assessed as reduction in total peripheral resistance at 100 mg/kg, po measured for 7 hrs post dose. It is filed as functional, organism-based. The following applies: tested as the 2H-labelled form.
Data set [17] addresses Tyrosine-protein kinase BTK (Homo sapiens) (UniProt Q06187). Description: Inhibition of human full length BTK expressed in mammalian expression system at 10 uM by kinomescan assay. In a few lines: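 Binding panel of 440 human kinases (KINOMEscan) at a 10 μM screening concentration. Percent inhibition per kinase, with >35% inhibition flagged as significant.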
Data set [18] relates to Rattus norvegicus. Briefly: Anti-hypertensive activity in […] rat assessed as reduction in stroke volume at 100 mg/kg, po measured for 7 hrs post dose. It is filed as functional, organism-based. The following applies: tested as the 2H-labelled form.
Data set [19] has as its system Mus musculus. Description: Anti-hypertensive activity in po dosed human WNK1 transgenic FVB mouse assessed as reduction in blood pressure administered via gavage measured every 10 minutes for 15 seconds after 6 to 12 hrs. In kind it is functional, organism-based. The following applies: tested as the 2H-labelled form. In a few lines:
(§3)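 Conscious FVB mice overexpressing human WNK1, with implanted radiotelemetry devices, received single oral doses of 10, 30 or 100 mg kg−1. Systolic blood pressure was read as peak and time-weighted average against the 24 h before treatment. n = 4 per group, mean ± SEM, two-way ANOVA with Bonferroni post-test versus vehicle.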

The subject of data set [20] is Rattus norvegicus. Briefly: Anti-hypertensive activity in […] rat assessed as reduction in blood pressure at 100 mg/kg, po measured for 7 hrs post dose. In kind it is functional, organism-based. The following applies: tested as the 2H-labelled form.
The test system of data set [21] is Rattus norvegicus. Briefly: Anti-hypertensive activity in […] rat assessed as induction of kaliuresis administered orally as single dose on day 2,3 and 4 measured for 7 hrs post dose. It is filed as functional. The following applies: tested as the 2H-labelled form. In a few lines: as §2
Data set [22] has as its system Rattus norvegicus. Briefly: Anti-hypertensive activity in SHR rat assessed as induction of diuresis administered orally as single dose on day 2,3 and 4 measured for 7 hrs post dose. In kind it is functional. The following applies: tested as the 2H-labelled form. Summed up: as §2
The test system of data set [23] is Mus musculus. Briefly: Anti-hypertensive activity in human WNK1 transgenic FVB mouse assessed plasma concentration required for SBP reducing activity at 30 mg/kg, po via gavage measured after 7 hrs. It is filed as functional, organism-based. The following applies: tested as the 2H-labelled form. Summed up:
as §1

Data set [24] relates to Mus musculus. Briefly: Anti-hypertensive activity in po dosed human WNK1 transgenic FVB mouse assessed as reduction in blood pressure administered via gavage measured every 10 minutes for 15 seconds after 2 hrs. The following applies: tested as the 2H-labelled form. In kind it is functional, organism-based. In a few lines: as §3
In data set [25] the test system is Rattus norvegicus. Briefly: Anti-hypertensive activity in […] rat assessed as induction of natriuresis administered orally as single dose on day 2,3 and 4 measured for 7 hrs post dose. It is filed as functional. The following applies: tested as the 2H-labelled form. Summed up:
as §2

In data set [26] the target is Tyrosine-protein kinase Fer (Homo sapiens) (UniProt P16591). Description: Inhibition of human FER (542 to 822 residues) expressed in bacterial expression system at 10 uM by kinomescan assay. In a few lines:
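KINOMEscan panel of 440 human kinases, with test compound screened at a single concentration of 10 μM. Read-out is percent inhibition. Hits above 35% inhibition are flagged.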

The subject of data set [27] is Rattus norvegicus. Briefly: Increase in heart rate in […] rat at 100 mg/kg, po measured for 7 hrs post dose. The following applies: tested as the 2H-labelled form. In kind it is functional, organism-based.
Data set [28] concerns the target T1, Serine/threonine-protein kinase WNK1. Description: Non-competitive inhibition of recombinant human N-terminal GST-tagged WNK1 (1 to 491 residues) expressed in baculovirus expression system using fluorescein-labeled OSR1 peptide as substrate measured every 3 mins from 90 to 250 mins in presence of varying concentration of ATP by Michaelis-Menten plot-based analysis.

≈ marks a conversion by molar mass, not a printed value. Calls of active or inactive are those of the source. The calls are words filed in the database; no cut-off is given here.

T1 sequence (Q9H4A3 whole entry): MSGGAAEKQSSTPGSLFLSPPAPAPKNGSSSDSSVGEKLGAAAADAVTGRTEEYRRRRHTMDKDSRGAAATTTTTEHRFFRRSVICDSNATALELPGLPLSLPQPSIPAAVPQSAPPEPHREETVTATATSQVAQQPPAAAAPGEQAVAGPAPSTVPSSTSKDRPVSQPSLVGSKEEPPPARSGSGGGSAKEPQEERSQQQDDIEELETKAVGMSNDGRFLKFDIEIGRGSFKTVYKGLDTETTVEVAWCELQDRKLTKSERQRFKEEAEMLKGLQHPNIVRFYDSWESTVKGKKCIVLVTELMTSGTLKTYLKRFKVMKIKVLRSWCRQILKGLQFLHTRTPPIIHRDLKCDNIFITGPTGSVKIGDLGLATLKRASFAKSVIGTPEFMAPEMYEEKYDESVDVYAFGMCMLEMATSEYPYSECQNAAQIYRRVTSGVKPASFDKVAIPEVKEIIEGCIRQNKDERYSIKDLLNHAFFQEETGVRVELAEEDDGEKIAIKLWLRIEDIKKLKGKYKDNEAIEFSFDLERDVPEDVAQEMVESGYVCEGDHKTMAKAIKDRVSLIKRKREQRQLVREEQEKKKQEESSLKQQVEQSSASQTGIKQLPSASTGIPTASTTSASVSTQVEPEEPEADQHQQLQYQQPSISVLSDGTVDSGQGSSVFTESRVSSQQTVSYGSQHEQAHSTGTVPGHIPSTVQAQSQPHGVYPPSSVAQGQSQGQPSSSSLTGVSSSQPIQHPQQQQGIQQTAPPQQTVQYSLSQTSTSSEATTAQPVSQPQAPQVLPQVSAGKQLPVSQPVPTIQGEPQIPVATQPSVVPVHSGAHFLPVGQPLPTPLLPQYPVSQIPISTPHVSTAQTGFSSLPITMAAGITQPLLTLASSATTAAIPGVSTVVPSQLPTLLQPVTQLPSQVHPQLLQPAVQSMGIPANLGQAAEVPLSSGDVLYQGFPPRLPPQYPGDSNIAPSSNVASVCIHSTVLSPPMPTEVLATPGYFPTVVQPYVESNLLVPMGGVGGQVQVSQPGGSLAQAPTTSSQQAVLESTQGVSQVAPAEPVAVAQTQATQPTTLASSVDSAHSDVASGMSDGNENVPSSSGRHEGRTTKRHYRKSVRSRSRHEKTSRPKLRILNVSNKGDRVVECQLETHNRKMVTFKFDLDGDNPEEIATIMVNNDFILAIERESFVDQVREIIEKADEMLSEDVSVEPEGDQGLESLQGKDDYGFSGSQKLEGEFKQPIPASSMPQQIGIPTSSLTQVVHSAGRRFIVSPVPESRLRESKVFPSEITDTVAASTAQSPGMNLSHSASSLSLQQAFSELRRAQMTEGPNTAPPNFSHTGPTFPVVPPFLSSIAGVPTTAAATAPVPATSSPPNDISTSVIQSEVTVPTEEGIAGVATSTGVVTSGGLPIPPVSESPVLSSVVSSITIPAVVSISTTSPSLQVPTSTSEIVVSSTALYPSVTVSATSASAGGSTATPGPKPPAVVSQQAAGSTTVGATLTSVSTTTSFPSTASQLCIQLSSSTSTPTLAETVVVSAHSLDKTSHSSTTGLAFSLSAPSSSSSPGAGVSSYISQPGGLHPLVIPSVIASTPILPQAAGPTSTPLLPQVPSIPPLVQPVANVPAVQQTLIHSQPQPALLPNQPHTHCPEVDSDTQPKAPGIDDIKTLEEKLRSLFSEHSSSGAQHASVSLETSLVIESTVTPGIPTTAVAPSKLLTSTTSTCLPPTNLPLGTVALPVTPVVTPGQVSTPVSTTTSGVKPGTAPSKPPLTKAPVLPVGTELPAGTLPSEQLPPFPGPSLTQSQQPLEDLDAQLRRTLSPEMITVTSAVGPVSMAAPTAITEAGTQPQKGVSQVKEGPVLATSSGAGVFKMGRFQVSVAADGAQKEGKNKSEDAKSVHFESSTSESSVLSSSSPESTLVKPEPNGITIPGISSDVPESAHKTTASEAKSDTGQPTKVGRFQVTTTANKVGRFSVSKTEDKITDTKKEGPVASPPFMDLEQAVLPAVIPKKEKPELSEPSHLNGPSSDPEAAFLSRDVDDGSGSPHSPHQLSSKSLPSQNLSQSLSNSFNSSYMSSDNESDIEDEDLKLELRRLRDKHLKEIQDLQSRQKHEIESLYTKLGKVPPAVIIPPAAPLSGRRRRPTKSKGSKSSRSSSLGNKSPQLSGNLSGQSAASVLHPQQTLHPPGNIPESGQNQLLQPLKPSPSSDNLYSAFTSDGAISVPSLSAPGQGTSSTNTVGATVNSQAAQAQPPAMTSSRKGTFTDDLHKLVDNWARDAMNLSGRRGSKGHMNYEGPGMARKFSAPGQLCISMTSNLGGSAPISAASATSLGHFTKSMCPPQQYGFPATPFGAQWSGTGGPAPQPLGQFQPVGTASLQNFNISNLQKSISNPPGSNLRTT
Sequence of Tyrosine-protein kinase Fer (Homo sapiens) (P16591 whole entry, looked up, the tested form may be a part): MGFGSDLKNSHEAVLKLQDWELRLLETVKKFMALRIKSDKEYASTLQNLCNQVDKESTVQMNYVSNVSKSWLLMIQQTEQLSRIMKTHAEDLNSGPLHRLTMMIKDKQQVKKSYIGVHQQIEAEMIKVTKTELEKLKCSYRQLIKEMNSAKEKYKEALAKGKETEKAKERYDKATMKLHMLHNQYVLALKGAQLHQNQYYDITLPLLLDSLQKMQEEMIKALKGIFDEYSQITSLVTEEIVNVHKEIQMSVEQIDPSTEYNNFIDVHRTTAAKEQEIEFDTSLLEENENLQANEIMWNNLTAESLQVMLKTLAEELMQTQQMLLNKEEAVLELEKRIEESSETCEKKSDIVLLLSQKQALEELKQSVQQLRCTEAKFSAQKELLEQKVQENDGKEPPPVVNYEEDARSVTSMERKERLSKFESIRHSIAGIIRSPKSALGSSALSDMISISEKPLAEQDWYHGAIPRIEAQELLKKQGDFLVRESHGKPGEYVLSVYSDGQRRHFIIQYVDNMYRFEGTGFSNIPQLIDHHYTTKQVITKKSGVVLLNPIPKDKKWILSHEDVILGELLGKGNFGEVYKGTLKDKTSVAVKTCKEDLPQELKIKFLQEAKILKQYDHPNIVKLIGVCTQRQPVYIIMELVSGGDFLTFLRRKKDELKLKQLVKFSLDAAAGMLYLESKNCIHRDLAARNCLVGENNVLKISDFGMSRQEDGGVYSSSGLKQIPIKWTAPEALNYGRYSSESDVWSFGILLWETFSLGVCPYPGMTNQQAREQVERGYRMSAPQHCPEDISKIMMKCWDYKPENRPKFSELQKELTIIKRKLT
Sequence of Tyrosine-protein kinase BTK (Homo sapiens) (Q06187 whole entry): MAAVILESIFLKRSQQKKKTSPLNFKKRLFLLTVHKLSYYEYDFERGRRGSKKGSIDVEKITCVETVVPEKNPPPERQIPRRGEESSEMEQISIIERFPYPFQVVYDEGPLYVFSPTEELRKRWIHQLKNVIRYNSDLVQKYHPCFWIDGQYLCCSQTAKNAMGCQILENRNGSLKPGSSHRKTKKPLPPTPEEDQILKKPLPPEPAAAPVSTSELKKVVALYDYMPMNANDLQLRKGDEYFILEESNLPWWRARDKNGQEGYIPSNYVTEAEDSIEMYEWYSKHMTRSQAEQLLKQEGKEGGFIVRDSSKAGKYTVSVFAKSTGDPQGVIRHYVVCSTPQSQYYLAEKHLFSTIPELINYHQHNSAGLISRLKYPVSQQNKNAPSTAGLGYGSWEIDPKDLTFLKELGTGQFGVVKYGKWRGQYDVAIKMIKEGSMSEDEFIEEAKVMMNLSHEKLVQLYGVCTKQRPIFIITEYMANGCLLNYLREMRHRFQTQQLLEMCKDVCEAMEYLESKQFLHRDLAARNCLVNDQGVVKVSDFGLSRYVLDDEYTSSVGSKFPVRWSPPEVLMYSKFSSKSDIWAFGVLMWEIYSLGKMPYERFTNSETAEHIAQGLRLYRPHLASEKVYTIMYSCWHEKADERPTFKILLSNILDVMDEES

In turn, `[2H]C([2H])([2H])Nc1nc(-c2cc(C(=O)N3CCN(Cc4ccc(Cl)cc4)CC3)c(Cl)cn2)cs1` had an area under the curve (AUC) at 7 h in data set [1] of 0.811 µM·h. The concentration at 7 h in [2] and in data set [5] was 1000 nM in each case. The molecule also registered a half-life in [3] of 15 min. Also, the half-inhibitory concentration (IC50) in [4] came to 589 nM; in [9] it was 6 nM. This molecule returned a solubility (thermodynamic) in data set [6] of 19 µM (≈ 8.84 µg/mL). The molecule further displayed a bioavailability in [7] of 45%. The same molecule showed a Cmax in data set [8] of 308 nM. In addition, in data set [10], the clearance is 24 mL/min/kg. Besides, the Ratio in data set [11] was 3.

As to `c1ccc(-c2cccc(-n3cc(CNCC4CCCCC4)c4ccccc43)c2)cc1`, the half-inhibitory concentration (IC50) in data set [9] worked out at 2140 nM.

Take `COc1cccc(-c2cc(C(=O)N(C)[C@@H]3CCN(Cc4ccc(Cl)cc4)C3)c3ccccc3n2)c1`: the 50% inhibitory concentration (IC50) in [9] was determined as 750 nM.

For `COc1cccc(-c2cc(-n3cc(CNCC4CCCCC4)c4cc(F)ccc43)ccn2)c1`, the IC50 in [12] was found to be 39 nM.

For `COc1cccc(-c2cc(-n3cc(CNCC(C)C)c4ccccc43)c(C)cn2)c1`, the outcome in the data set on Mus musculus [13] was Active. The half-life in data set [3] came to 15 min. Besides, the IC50 was 1390 nM in [4] and 95 nM in data set [9]. Also, the solubility (thermodynamic) in [6] came out at 550 µM (≈ 220 µg/mL).

Consider `COc1cccc(-c2cc(-n3cc(CNCC4CCCCC4)c4ccccc43)ccn2)c1`, for which, in [9], the IC50 was determined as 60 nM.

Turning to `CNc1nc(-c2ccc3c(c2)CCN3C(=O)c2ccccc2OCc2ccc(Cl)cc2)cs1`, in [1], the AUC at 7 h came out at 0.014 µM·h. This molecule also had a bioavailability in data set [7] of 1.4%. The molecule further displayed a peak concentration (Cmax) in data set [8] of 2 nM. For the same molecule, the half-maximal inhibitory concentration (IC50) in data set [9] was 420 nM. The molecule further showed a clearance in data set [10] of 108 mL/min/kg.

Consider `N=C(N)NC(=O)c1nc(Cl)c(N)nc1N`, for which the outcome in the data set with Rattus norvegicus [14] and in the data set on Rattus norvegicus [15] was Active.

Regarding `CNc1nc(-c2cc(C(=O)N3CCN(Cc4ccc(Cl)cc4)CC3)c(Cl)cn2)cs1`, in [1], the AUC at 7 h is 0.279 µM·h. In addition, the result in the data set on Rattus norvegicus [16], with Rattus norvegicus [18], with Rattus norvegicus [20] and in the data set with Rattus norvegicus [27] was Active. The inhibition result in data set [17] and in data set [26] was “Active” each time. This molecule gave a half-life in [3] of 13 min. Moreover, the Activity result with Mus musculus [19], in the data set with Rattus norvegicus [21], in the data set with Rattus norvegicus [22], with Mus musculus [24] and in the data set on Rattus norvegicus [25] was “Dose-dependent effect” throughout. For the same molecule, the concentration for half-maximal inhibition (IC50) in data set [4] amounted to 352 nM; in data set [9], 4 nM. In data set [6], this molecule returned a thermodynamic solubility of 55 µM (≈ 25.4 µg/mL). This molecule registered a bioavailability in data set [7] of 21%. For the same molecule, the Cp in the data set with Mus musculus [23] is greater than 2 µM. In data set [8], this molecule gave a peak concentration (Cmax) of 113 nM. This molecule displayed a clearance in data set [10] of 36 mL/min/kg.

For `COc1cccc(-c2cccc(-n3cc(CNCC4CCCCC4)c4ccccc43)c2)c1`, the Ki in data set [28] was 32.4 nM. Further, the IC50 in data set [9] came out at 162 nM.

Take `COc1cccc(-c2cc(C(=O)N3CCN(Cc4ccccc4)CC3)c3ccccc3n2)c1`: in data set [9], the IC50 amounted to 623 nM.

With `CNc1nc(-c2cc(C(=O)N3CCN(Cc4ccc(Cl)cc4)CC3)ccn2)cs1`, in [9], the 50% inhibitory concentration (IC50) is 106 nM.

As for `COc1cccc(-c2cc(C(=O)N3CCN(Cc4ccc(Cl)cc4)CC3)ccn2)c1`, the IC50 in [9] worked out at 971 nM.
